This is a sample that favours compounds with a hit; in the whole collection about 2.7% have one here.
NTR1 agonist = agonists of human NTR1, primary screen, imaging, U2OS cells, beta-arrestin-GFP, high content. 330,000 tested, 0.17% active. activation, % at 20 µM. AID 493036, 2011. NTR1-U2OS beta-arrestin-GFP spot imaging, agonist mode. Neurotensin receptor type 1 (Homo sapiens), P30989;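 active means activation at or above 40% of the spot to cytoplasm intensity ratio, with at least 20 cells analyzed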
Target sequence (P30989 whole entry, looked up): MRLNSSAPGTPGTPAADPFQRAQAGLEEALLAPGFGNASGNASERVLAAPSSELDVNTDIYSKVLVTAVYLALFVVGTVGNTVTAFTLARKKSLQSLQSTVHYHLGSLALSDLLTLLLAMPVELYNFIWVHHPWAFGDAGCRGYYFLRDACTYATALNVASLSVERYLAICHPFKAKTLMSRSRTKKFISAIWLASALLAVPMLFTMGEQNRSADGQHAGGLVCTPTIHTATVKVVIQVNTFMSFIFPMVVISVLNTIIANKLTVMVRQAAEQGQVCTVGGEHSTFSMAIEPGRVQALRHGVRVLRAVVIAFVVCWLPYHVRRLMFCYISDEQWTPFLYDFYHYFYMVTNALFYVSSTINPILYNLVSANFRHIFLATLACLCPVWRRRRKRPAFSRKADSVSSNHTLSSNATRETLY
Lipid droplet = inhibitors of hepatocyte lipid droplet formation, primary screen, imaging, high-throughput imaging, BODIPY stain. AML12 mouse hepatocytes, oleate lipid droplets. inhibition, % at 6.5 µM. 240,000 tested, 0.4% active. AID 1656, 2009;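 active means lipid droplet intensity inhibited by at least 50%, with more than 500 cells counted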
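System: AML12 hepatocytes (mouse). Probe or stimulus: oleic acid at 100 µM to induce lipid droplet formation. Times: overnight treatment with compound plus oleate. Detection: Image-based BODIPY and DAPI two-channel analysis. Evaluation: percent inhibition of filter-corrected integrated lipid droplet intensity per well.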
PREPL inh = PREPL enzyme inhibitors, primary screen, biochemical, fluorescence polarization. Prolyl endopeptidase-like (Homo sapiens), Q4J6C6. 320,000 tested, 0.68% active. recombinant PREPL, fluorescence polarization activity-based probe. inhibition, % at 5.96 µM; in the data active means inhibition above about 43%
MC4R barr agon = MC4R agonists recruiting beta-arrestin, primary screen, cell-based, luminescence, agonist arm of biased-ligand search | activation, % at 8.9 µM | Melanocortin receptor 4 (Homo sapiens), P32245 | AID 540308, 2011 | U2OS MC4R beta-arrestin complementation; percent of melanotan II response, DMSO zero | 360,000 tested, 0.98% active;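 active means activation above a per-plate cutoff, the mean activation of sample wells on that plate plus 3 SD, cut at about 8% in these data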
MC4R antag cAMP = MC4R antagonists of cAMP signaling, primary screen, cell-based, TR-FRET, antagonist arm of biased-ligand search; Melanocortin receptor 4 (Homo sapiens), P32245; MC4R-expressing cells, MTII-stimulated cAMP, LANCE TR-FRET; inhibition, % at 6.5 µM; 360,000 tested, 0.48% active;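 active means inhibition above its plate's cutoff, the mean of tested wells on that plate plus 3 SD, cut at about 29% in these data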
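material = U2OS cells stably expressing human melanocortin 4 receptor (MC4R) | also added = Melanotan II challenge | dosing = single nominal compound dose of 6.5 µM | detection = TR-FRET with Eu-cAMP and labeled anti-cAMP, 671 nm | replication = singlicate | timing = compound 30 min, challenge 1 h, detection 1 h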
HTR2A ag = mouse Htr2a agonists via beta-arrestin recruitment, primary screen, cell-based, luminescence; activation, % at 7.6 µM; 360,000 tested, 0.66% active; CHO-K1 mHTR2A beta-arrestin complementation; percent of 30 µM serotonin response; 5-hydroxytryptamine receptor 2A (Mus musculus), P35363;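 active means activation above a run cutoff, the mean activation of all tested compounds plus 3 SD, cut at about 14% in these data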
U2OS cAMP counter = nonselective cAMP signaling inhibitors, parental cells, counter-screen for MC4R biased antagonist project, cell-based, TR-FRET, U2OS, forskolin, triplicate. inhibition, % at 6.5 µM. 1,600 tested, 26% active. LANCE TR-FRET. AID 602193, 2012. shares compounds with MC4R antag cAMP;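 active means mean inhibition over triplicates above the low-control well mean plus 3 SD, set per campaign, cut at about 13% in these data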;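 further: signal is single emission at 671 nm which falls as cellular cAMP rises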
MC4R cAMP antag = MC4R cAMP antagonists, retest, confirmation, cell-based, TR-FRET; 1,600 tested, 27% active; MC4R-expressing cells, MTII-stimulated cAMP; inhibition, % at 6.5 µM; shares compounds with MC4R antag cAMP; in the data active means inhibition above about 29%
Each line names hits and unclear results; the compound was inactive in the other large screens (follow-up assays come after a bar, where shown).

CN(C)S(=O)(=O)c1ccc(N2CCCC2)c(C(=O)NC(c2ccccc2)c2ccccc2)c1	none
C[C@H](NC(=O)c1[nH]cnc1C(=O)Nc1ccc(CNC(=O)OC(C)(C)C)cc1)C(=O)OCc1ccccc1	MC4R antag cAMP 29 | U2OS cAMP counter inactive | MC4R cAMP antag inactive
CN(C)S(=O)(=O)c1cccc(C(=O)Nc2n[nH]c(C(F)(F)F)n2)c1	none
N#CCc1nn(-c2ccc(F)cc2)c(N)c1C#N	none
Cc1cc2nc(CSc3ccc(Cl)cc3)cc(=O)n2[nH]1	MC4R antag cAMP 29.3 | U2OS cAMP counter inactive | MC4R cAMP antag inactive
COC(=O)c1cc(=O)nc(NN=C2c3ccccc3-c3ccccc32)s1	none (no result: NTR1 agonist, Lipid droplet, PREPL inh, MC4R barr agon, MC4R antag cAMP)
CCOC(=O)c1nnn(CC(=O)N2N=C(c3ccccc3)CC2c2ccccc2)c1C(=O)OCC (configuration not stated)	none
COc1ccccc1C(=O)NCC(=O)OCC(=O)c1cccc2ccccc12	none (no result: Lipid droplet)
CCOc1ccc(N(CC(=O)N/N=C/c2cccnc2)S(C)(=O)=O)cc1	MC4R antag cAMP 31 | U2OS cAMP counter inactive | MC4R cAMP antag inactive
CC(=O)c1ccc(-c2ccc(C(=O)NCC3CCCO3)o2)cc1 (configuration not stated)	none (no result: Lipid droplet)
CC(C)CN(C(=O)COC(=O)c1nc(Cl)ccc1Cl)C1CCS(=O)(=O)C1 (configuration not stated)	MC4R antag cAMP 36 | U2OS cAMP counter inactive | MC4R cAMP antag inactive
CCC(C)N(C(=O)Cn1nnc(-c2ccc(Cl)cc2)n1)C1CCS(=O)(=O)C1 (configuration not stated)	none (no result: Lipid droplet)
CC1(C)CC(=O)C(C(C2=C(O)CC(C)(C)CC2=O)c2cccs2)C(=O)C1 (configuration not stated)	MC4R antag cAMP 29.9 (no result: Lipid droplet) | U2OS cAMP counter inactive | MC4R cAMP antag inactive
COc1ccccc1CNC(=O)C1CCC(CNS(=O)(=O)c2ccccc2)CC1 (configuration not stated)	none
Cc1ccc(S(=O)(=O)NCC(=O)OCc2nnc(-c3ccccc3)o2)cc1C	MC4R antag cAMP 29.0 | U2OS cAMP counter 20.2 | MC4R cAMP antag 40.9
Cc1ccc(S(=O)(=O)N2CCN(C(=O)COC(=O)c3ccccc3OC(F)F)CC2)c(C)c1	none (no result: NTR1 agonist, Lipid droplet, PREPL inh)
CCC(CC)C(=O)NCCc1cc2ccc(C)c(C)c2[nH]c1=O	none (no result: NTR1 agonist, PREPL inh, MC4R barr agon, MC4R antag cAMP, HTR2A ag)
COC(=O)COc1ccc(S(=O)(=O)N2CCN(c3ccc(F)cc3)CC2)cc1	MC4R antag cAMP 30.8 | U2OS cAMP counter 15.6 | MC4R cAMP antag 45.5
CCOC(=O)COc1ccccc1/C=C\[N+](=O)[O-]	MC4R antag cAMP 29 (no result: NTR1 agonist) | U2OS cAMP counter 37 | MC4R cAMP antag 44
O=C(CSc1c2c(nc3cc(Cl)ccc13)CCCC2)NCCN1CCOCC1	MC4R antag cAMP 30 | U2OS cAMP counter inactive | MC4R cAMP antag inactive
COC(=O)c1ccc(C2c3[nH]c4ccccc4c3C[C@H]3C(=O)N(C4CCN(Cc5ccccc5)CC4)CC(=O)N23)cc1 (some centres not stated)	MC4R antag cAMP 37 | U2OS cAMP counter inactive | MC4R cAMP antag inactive
O=[N+]([O-])c1cc(S(=O)(=O)NCCN2CCOCC2)ccc1Cl	MC4R antag cAMP 29 | U2OS cAMP counter inactive | MC4R cAMP antag inactive

Assay outcomes: PubChem BioAssay, several laboratories
